Compounds with a hit are over-represented: about 2.5% of the library has one in this group of screens.
E-sel inducer = E-selectin induction on HUVECs. P16581. HUVEC E-selectin immunofluorescence imaging; normalized: neutral wells 0, TNF-alpha wells 100. activation, % at 7.58 µM. 260,000 tested, 0.37% active. AID 686992;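 active = mean E-selectin-positive cell signal at least 10% of the positive control, reached in at least 60% of replicates, without over 20% cell loss; inconclusive = no rule given, readout overlaps actives, possibly toxicity-flagged; inactive = the rest, including those meeting only one limit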
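System: HUVEC / Compound: single concentration / Signal: immunofluorescence imaging / Read-out: percent E-selectin-positive cells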
ERAP1 HTS inh = ERAP1 (human) enzyme inhibition. AID 652197. inhibition, % at 10.7 µM. Q9NZ08. 340,000 tested, 0.15% active. recombinant ERAP1, Leu-AMC fluorescence, 60 min;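 active = mean replicate inhibition of at least 30%, or all replicates individually reaching that 30% level; inactive = mean below 30% and not every replicate reaching it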;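 also: 0% = neutral control wells and 100% = L-leucinethiol positive control wells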
Target sequence (Q9NZ08 whole entry, looked up): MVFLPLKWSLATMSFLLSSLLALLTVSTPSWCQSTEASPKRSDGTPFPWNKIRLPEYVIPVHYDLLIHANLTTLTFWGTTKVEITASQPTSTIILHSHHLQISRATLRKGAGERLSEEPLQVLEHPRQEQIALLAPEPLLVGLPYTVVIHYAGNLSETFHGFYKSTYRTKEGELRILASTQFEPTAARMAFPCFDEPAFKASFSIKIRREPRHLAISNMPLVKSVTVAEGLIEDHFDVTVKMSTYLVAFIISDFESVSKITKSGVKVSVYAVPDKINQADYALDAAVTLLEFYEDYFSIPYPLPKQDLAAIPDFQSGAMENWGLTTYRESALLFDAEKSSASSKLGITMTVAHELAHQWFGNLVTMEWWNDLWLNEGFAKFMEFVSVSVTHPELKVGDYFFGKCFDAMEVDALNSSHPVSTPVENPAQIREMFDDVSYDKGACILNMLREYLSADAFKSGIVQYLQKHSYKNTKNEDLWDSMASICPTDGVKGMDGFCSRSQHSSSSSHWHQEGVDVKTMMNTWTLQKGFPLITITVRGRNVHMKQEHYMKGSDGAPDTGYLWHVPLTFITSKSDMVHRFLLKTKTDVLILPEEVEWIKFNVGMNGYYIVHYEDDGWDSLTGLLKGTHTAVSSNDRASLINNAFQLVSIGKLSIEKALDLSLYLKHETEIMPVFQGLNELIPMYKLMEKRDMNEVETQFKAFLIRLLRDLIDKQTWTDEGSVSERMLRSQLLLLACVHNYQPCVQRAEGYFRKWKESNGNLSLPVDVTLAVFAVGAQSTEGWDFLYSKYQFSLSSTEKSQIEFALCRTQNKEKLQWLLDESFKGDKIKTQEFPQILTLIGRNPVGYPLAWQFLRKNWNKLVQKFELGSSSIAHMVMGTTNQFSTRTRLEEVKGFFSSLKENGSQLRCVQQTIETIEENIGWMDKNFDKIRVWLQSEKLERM
DENV2 CPE = DENV2-induced cell death inhibition. DENV2-infected cells, cytopathic effect rescue, plate reader. CPE inhibition, % at 9.99 µM. 350,000 tested, 1.7% active. AID 651640; in the data active = CPE inhibition above about 20%, passing the limit was not always enough; inconclusive = no clear call, values can overlap the other calls; tested in BHK-21 cells;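 also: 0% = median of neutral control wells and 100% = median of positive control wells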
PglD inh = PglD (C. jejuni) enzyme inhibition; 360,000 tested, 0.098% active; purified PglD enzyme, DTNB colorimetric CoA detection; AID 602405; inhibition, % at 12.5 µM; in the data active = inhibition above about 16%, passing the limit was not always enough; inconclusive = no clear call, values can overlap the other calls
SIRT5 block = inhibitors of human sirtuin-5 desuccinylase; Q9NXA8; 330,000 tested, 1.1% active; inhibition, % at 15 µM; AID 652115; Purified SirT5, succinyl-peptide AMC, trypsin-coupled fluorescence; in the data active = inhibition above about 15%; inconclusive = no clear call, values can overlap the other calls
* marks the source's active call; other numbers are inactive results; ? = inconclusive; . = not tested or not shown.

SMILES	E-sel inducer	ERAP1 HTS inh	DENV2 CPE	PglD inh	SIRT5 block
O=C(CCCN1C(=O)/C(=C\c2cccs2)SC1=S)Nc1ccc(O)cc1C(=O)O	.	3	1	-4	-3
CC(C)CC(=O)Nc1ccnc(-c2ccncc2)n1	.	-6	-18	-2	-4
C[C@@H]1CN([C@@H](C)CO)S(=O)(=O)c2ccc(/C=C/c3ccccc3)cc2O[C@H]1CN(C)C(=O)NC1CCCCC1	.	2	3	0	22*
CC(=O)NC1C(=O)N(CCN2CCOCC2)c2ccc(F)cc21 (stereo unspecified)	53*	16	7	.	-19
O=C(C1CCCCC1)N1C[C@@H](O)[C@H](n2cc(-c3ccc(F)cc3)nn2)C[C@@H]1c1ccccc1	0	8	-5	.	28*
COc1ccc(NC(=O)N2CCCCN3[C@H](C2)[C@H](c2ccc(-c4ccccc4F)cc2)[C@@H]3CO)cc1	0	1	30*	-3	-2
O=C(C[C@H]1CC[C@@H]2[C@H](COC[C@H](O)CN2C(=O)C2CCCC2)O1)NCc1ccncc1	0	-2	30*	15	-5
CN(CC(=O)Nc1ccc(F)cc1)C(=O)C1Cc2ccccc2CN1S(C)(=O)=O (stereo unspecified)	3	1	5	9	-4
COc1ccc(CN(C)C[C@H]2Oc3c(NC(=O)c4nc5ccccc5s4)cccc3C(=O)N([C@H](C)CO)C[C@@H]2C)cc1	0	1	24*	0	3
Cc1ccc2c(c1)C=CC(C#N)N2C(=O)c1ccccc1 (stereo unspecified)	.	7	-2	.	-1
OC(c1ccccc1)c1nc(-c2cccc3cccnc23)cs1 (stereo unspecified)	0	5	?	3	-8
Cc1cc(N)n(-c2ccc(C(=O)O)cc2)n1	.	1	3	1	2
Cc1noc(C)c1NC(=O)N(C)C[C@@H]1OCCCC[C@H](C)Oc2ccc(NC(=O)Nc3ccc(C(F)(F)F)cc3)cc2C(=O)N([C@@H](C)CO)C[C@@H]1C	0	-1	30*	-2	5
Cc1noc(C)c1NC(=O)Nc1ccc2c(c1)C(=O)N([C@@H](C)CO)C[C@@H](C)[C@@H](CN(C)C(=O)Nc1ccccc1)OCCCC[C@@H](C)O2	0	-1	22*	0	0
O=C(c1cccc(F)c1)N1CC[C@@H]2[C@H](CO)Nc3ccc(C#Cc4cccc(F)c4)cc3[C@@H]21	1	3	12	-3	3
O=C(Nc1cc(F)ccc1F)N1CC(=O)N2[C@H](CO)[C@@H](c3ccc(C#CC4CCCCC4)cc3)[C@H]2C1	-1	0	5	.	10
CN(Cc1ccccc1)C(=O)c1nc[nH]c1C(=O)N1CCN(c2ccccc2)CC1	0	2	-5	0	.
COC(=O)/C=C1\N/C(=N\c2nc(C)cc(C)n2)N(c2ccccc2)C1=O	1	5	-3	6	0
Cc1ccc(S(=O)(=O)N2C[C@H]3C(=O)C[C@@H](c4cccc(Cl)c4)N(S(=O)(=O)c4ccc(C)cc4)[C@H]3C[C@H]2c2ccccc2)cc1	-8	.	-5	2	-1
CC(C)(C)OC(=O)N1CCC[C@H]1c1nnc(SCc2cccc(Cl)c2)o1	.	-5	-2	.	23*
CN(c1ccc(O)cc1)c1nc(-c2ccccc2)cs1	.	.	.	7	.
Cn1c(-c2ccccc2)cc(=NNS(C)(=O)=O)c2cc(S(=O)(=O)O)ccc21	0	37*	3	0	4
COCCNC(=O)CN1C(=O)NC2(CCCCCC2)C1=O	.	-1	1	.	17*
Cc1ccc(-n2nc3c(c2NC(=O)c2ccco2)CS(=O)C3)c(C)c1 (stereo unspecified)	1	24	55*	-3	0
N#Cc1ccc(NC(=O)c2cc(-c3cccs3)on2)cc1	0	.	?	2	-5
SMILES	E-sel inducer	ERAP1 HTS inh	DENV2 CPE	PglD inh	SIRT5 block
C[C@@H]1CN([C@H](C)CO)S(=O)(=O)c2ccc(C3=CCCCC3)cc2O[C@H]1CN(C)C(=O)Cc1ccncc1	1	-1	-3	7	17*
CCc1ccc(-c2cnc3nc[nH]c(=O)c3n2)cc1	.	-15	1	1	-28
C[C@@H](NC(=O)[C@H]1[C@H](CO)[C@H]2Cn3c(cccc3=O)[C@@H]1N2CCC(F)(F)F)c1ccccc1	0	.	.	3	.
O=C(c1ccco1)N1CCN(Cc2cn[nH]c2-c2cccc3ccccc23)CC1	0	-3	?	.	1
COCCNC(=O)Cc1ccc(F)cc1	.	1	0	.	.
C[C@H](CO)N1C[C@H](C)[C@@H](CN(C)Cc2ccc3c(c2)OCO3)Oc2ccc(NS(=O)(=O)c3ccc(Cl)cc3)cc2CC1=O	0	-2	6	-1	18*
Cc1ccc([C@H]2N[C@]3(CCCN(Cc4cccn4C)C3=O)[C@H]3C(=O)N(Cc4ccccc4)C(=O)[C@@H]23)cc1	1	-4	-5	2	1
C[C@@H]1CN([C@H](C)CO)C(=O)c2cc(C#Cc3ccc(F)cc3)cnc2O[C@@H]1CN(C)C(=O)c1ccccc1F	0	1	45*	0	-1
O=S1(=O)CC(N2CCN(CCO)CC2)CN1Cc1cn(Cc2ccccc2)nn1 (stereo unspecified)	0	.	7	.	-3
CC=Cc1ccc2n(c1=O)C[C@@H]1[C@@H](CO)[C@H](C(=O)NC3Cc4ccccc4C3)N(CC3CC3)[C@H]21 (mixture of isomers)	0	-1	75*	1	4
CCOC(=O)C1(C)CCCCCN1C(=O)c1ccc(Cl)nc1 (stereo unspecified)	0	1	2	0	-2
COc1cccc(-c2ccc3c(c2)[C@H]2[C@H](CCN2S(=O)(=O)c2ccccc2C)[C@H](CO)N3C)c1	-1	-3	-1	-2	7
C[C@@H]1CN([C@H](C)CO)S(=O)(=O)c2ccc(/C=C/c3ccccc3)cc2O[C@@H]1CN(C)C(=O)Nc1cc(F)ccc1F	1	0	-3	0	25*
COc1ccc(CN(C)C[C@H]2Oc3c(NC(=O)Nc4ccc(C(F)(F)F)cc4)cccc3C(=O)N([C@H](C)CO)C[C@H]2C)cc1	0	-1	-1	4	4
O=C(Cc1ccccn1)N[C@H]1CC[C@H](CCn2cc(-c3cccnc3)nn2)O[C@@H]1CO	1	-3	58*	-1	0
Cc1cc(C)nc(N2CCC(C(=O)NCCc3ccc(Cl)cc3)CC2)n1	0	-1	0	0	15*
O=C(COC(=O)c1ccc(-c2ccc([N+](=O)[O-])cc2)o1)NC(=O)NC12CC3CC(CC(C3)C1)C2	149*	-1	-4	.	12
CO[C@H]1CN(C)C(=O)c2cc(NC(=O)c3ccccc3F)ccc2OC[C@H](C)NC[C@H]1C	0	0	5	-1	-1
CSc1nnc(C(C)(C)C)c(=O)n1/N=C/c1ccccc1O	5	-2	11	.	-6
O=C(OCC(=O)N1CCN(C(=O)c2ccco2)CC1)c1ccccc1	0	-4	1	.	-2
